Consider 2 compounds from ChEMBL document CHEMBL3108741 (J Med Chem, 2014).

The source made the active and inactive calls. Bounds are passed on as bounds.

Broadly, the EC50 is the concentration that produces a half-maximal response. A word on the logP: it is a log measure of how a compound divides between an organic and an aqueous phase. The low end stands for a more hydrophilic compound, the high end for a more lipophilic compound. Broadly, the IC50 is the concentration that inhibits the measured activity by half. Read a high IC50 as weaker potency in that assay.

Data set [1] deals with HEK293. Briefly: Positive allosteric modulation of wild type rat alpha1beta2gamma2L GABAA receptor expressed in HEK293 cells assessed as potentiation of GABA-induced chloride current elicitation at 20 uM by […] relative to control. Type of data set: cell-based. The essentials: (§1)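 HEK 293 cells expressing wild-type or α1 mutant receptors, whole-cell recording. Peak currents elicited by GABA at 5 μM for wild type or 10 μM for mutants (11–17% of maximal), with or without 20 μM compound. Mean ± S.D., 4–7 cells per receptor–compound combination.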
On the technique in general: Two-electrode voltage clamp is typically applied to oocytes expressing channels or transporters.

In data set [2] the test system is HEK293. As to the kind of experiment: Positive allosteric modulation of rat alpha1Q241Lbeta2gamma2L GABAA receptor mutant expressed in HEK293 cells assessed as potentiation of GABA-induced chloride current elicitation at 20 uM by […] relative to control. In kind it is cell-based. The procedure, abridged:
as §1

Data set [3] is filed under the species Rattus norvegicus. As to the kind of experiment: Positive allosteric modulation of rat alpha1beta2gamma2L GABAA receptor expressed in Xenopus laevis oocytes assessed as potentiation of GABA-induced chloride current elicitation at 10 uM by two-electrode voltage clamp technique relative to control. In kind it is cell-based.
Data set [4] deals with HEK293. As to the kind of experiment: Positive allosteric modulation of wild type rat alpha1beta2gamma2L GABAA receptor expressed in HEK293 cells assessed as longest-lived intracluster closed time at 20 uM by […] relative to control. In kind it is cell-based.
The test system of data set [5] is HEK293. As to the kind of experiment: Positive allosteric modulation of rat alpha1W245Lbeta2gamma2L GABAA receptor mutant expressed in HEK293 cells assessed as potentiation of GABA-induced chloride current elicitation at 20 uM by […] relative to control. Type of data set: cell-based. The procedure, abridged: as §1
In data set [6] the test system is HEK293. Briefly: Positive allosteric modulation of rat alpha1S240Lbeta2gamma2L GABAA receptor mutant expressed in HEK293 cells assessed as potentiation of GABA-induced chloride current elicitation at 20 uM by […] relative to control. In kind it is cell-based. The essentials: as §1
Data set [7] relates to HEK293. Briefly: Positive allosteric modulation of wild type rat alpha1beta2gamma2L GABAA receptor expressed in HEK293 cells assessed as OT long at 20 uM by […]. Type of data set: cell-based. The procedure, abridged:
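Single-channel recording of rat wild-type α1β2γ2L GABAA receptors. Receptors were activated by 50 μM GABA with or without 20 μM compound, in 4-7 patches. Intracluster open-time histograms were fitted to sums of two or three exponentials, and the long open-time component was taken from the fit.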

For data set [8], the species on record is Rattus norvegicus. As to the kind of experiment: Positive allosteric modulation of rat alpha1beta2gamma2L GABAA receptor expressed in Xenopus laevis oocytes assessed as potentiation of GABA-induced chloride current elicitation by two-electrode voltage clamp technique relative to control. In kind it is cell-based.
The test system of data set [9] is Mus musculus. As to the kind of experiment: Anesthetic effect in mouse assessed as duration of loss of righting reflex at 4 mg/kg, iv. Type of data set: functional. The essentials:
(§2)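 Tail-vein injection in mice, with anesthesia read as loss of righting reflex (LRR): duration, onset and recovery scored. Compounds were dissolved in 22.5% aqueous 2-(hydroxypropyl)-β-cyclodextrin. Lower doses came from serial dilution of the 8 mg/kg solution with 0.9% saline. Doses tested were 1, 2, 4 and 8 mg/kg.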

Data set [10] relates to Mus musculus. Briefly: Anesthetic effect in mouse assessed as recovery of righting reflex at 8 to 16 mg/kg, iv. Type of data set: functional. To be noted: dose mg/kg 8-16. The essentials:
(§3)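 Mice were given intravenous tail-vein injections at 8 and 16 mg/kg. The compound was in 22.5% aqueous 2-(hydroxypropyl)-β-cyclodextrin. Anesthesia was defined as loss of righting reflex, and onset, duration and recovery of the reflex were followed.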

For data set [11], the system named is Xenopus laevis. As to the kind of experiment: Anesthetic effect on prelimb-bud stage Xenopus laevis tadpole assessed as loss of swimming reflex after 3 hrs. In kind it is functional, organism-based.
Data set [12] has as its system Mus musculus. Briefly: Anesthetic effect in mouse assessed as recovery of righting reflex at 1 to 8 mg/kg, iv. To be noted: dose mg/kg 1-8. In kind it is functional. The essentials:
(§4)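 Mice, tail vein injection; compound in 22.5% aqueous 2-(hydroxypropyl)-β-cyclodextrin, lower doses by serial dilution of the 8 mg/kg stock with 0.9% saline. Anesthesia scored as loss of righting reflex; duration of LRR recorded at each dose.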

The species named for data set [13] is Rattus norvegicus. Briefly: […] of rat alpha1beta2gamma2L GABAA receptor expressed in Xenopus laevis oocytes assessed as chloride current elicitation at 10 uM by two-electrode voltage clamp technique relative to GABA. In kind it is cell-based. The essentials: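 Rat α1β2γ2L GABAA receptors expressed in Xenopus oocytes, at least four oocytes. Direct current gated by 10 μM compound without GABA, expressed as the ratio of compound-only current to current evoked by 2 μM GABA; mean ± SEM.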

Data set [14] deals with Mus musculus. Briefly: Anesthetic effect in mouse assessed as duration of loss of righting reflex at 1 mg/kg, iv. Type of data set: functional, organism-based. Also noted: dose 1 mg/kg. The essentials:
as §2

Data set [15] relates to Mus musculus. As to the kind of experiment: Anesthetic effect in mouse assessed as onset of loss of righting reflex at 8 to 16 mg/kg, iv. Type of data set: functional. The note with it: dose mg/kg 8-16. The essentials:
as §3

For data set [16], the system named is HEK293. Briefly: Positive allosteric modulation of wild type rat alpha1beta2gamma2L GABAA receptor expressed in HEK293 cells assessed as longest-lived intracluster open time at 20 uM by […] relative to control. In kind it is cell-based.
Data set [17] relates to Mus musculus. As to the kind of experiment: Anesthetic effect in mouse assessed as duration of loss of righting reflex at 8 mg/kg, iv. Type of data set: functional. The procedure, abridged:
as §2

Data set [18] is described as follows: Lipophilicity, log P of the compound. Type of data set: physicochemical. To be noted: octanol/water.
The species named for data set [19] is Rattus norvegicus. Briefly: Positive allosteric modulation of rat alpha1beta2gamma2L GABAA receptor expressed in Xenopus laevis oocytes assessed as potentiation of GABA-induced chloride current elicitation at 1 uM by two-electrode voltage clamp technique relative to control. In kind it is cell-based.
The subject of data set [20] is Mus musculus. As to the kind of experiment: Anesthetic effect in mouse assessed as duration of loss of righting reflex at 2 mg/kg, iv. In kind it is functional. The procedure, abridged: as §2
Data set [21] is filed under the species Rattus norvegicus. As to the kind of experiment: Positive allosteric modulation of rat alpha1beta2gamma2L GABAA receptor expressed in Xenopus laevis oocytes assessed as potentiation of GABA-induced chloride current elicitation at 0.1 uM by two-electrode voltage clamp technique relative to control. Type of data set: cell-based.
Data set [22] is described as follows: Displacement of [35S]TBPS from rat picrotoxin binding site of GABAA receptor after 2 hrs by scintillation counting analysis. The procedure, abridged:
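[35S]TBPS binding inhibition; duplicate experiments each run in triplicate, mean ± SEM. Highest concentration tested 30 μM; IC50 from fitted binding curve, with maximal displacement noted where inhibition was partial.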

Data set [23] has as its system Xenopus laevis. Briefly: Anesthetic effect on prelimb-bud stage Xenopus laevis tadpole assessed as loss of righting reflex after 3 hrs. Type of data set: functional, organism-based.
Data set [24] has as its system Mus musculus. Briefly: Anesthetic effect in mouse assessed as onset of loss of righting reflex at 1 to 8 mg/kg, iv. In kind it is functional. The note with it: dose mg/kg 1-8. The procedure, abridged: as §2
The subject of data set [25] is Mus musculus. Briefly: Anesthetic effect in mouse assessed as duration of loss of righting reflex at 16 mg/kg, iv. In kind it is functional. The procedure, abridged: as §4

Consider `CO[C@H]1[C@H]2CC[C@H]3[C@@H]4CC(=O)C[C@]4(C)CC[C@@H]3[C@]2(C)CC[C@@H]1O`, for which the Ratio was 9.2 in data set [1]; 1.3 in data set [2]; 16 in [3]; 0.06 in [4]; 0.9 in [5]; 9.4 in data set [6]. For the same compound, the Ratio turned out to be 0.08 in [13], 0.53 in [16], 6.48 in data set [19] and 1.41 in data set [21]. Also, the TIME in data set [7] was determined as 17.7 ms. Also, in data set [8], the Activity result was “Dose-dependent effect”. In addition, the Time is reported as 5 min in data set [9]; 1 min in [10]; 1 min in data set [12]; below 30 s in data set [15]; 9 min in [17]; 1 min in data set [20]. The Time in data set [24] is reported as below 30 s. Moreover, the EC50 in data set [11] was 1.73 µM; in data set [23], 0.34 µM. In [14], the result was inactive. The compound further yielded a logP in data set [18] of 3.19. The IC50 in data set [22] stood at 0.083 µM.

For the compound `C[C@@]12CC[C@H]3[C@@H](CC[C@@H]4C[C@@H](O)CC[C@]43C)[C@@H]1CC(=O)C2`, the Ratio in data set [1] was found to be 7.8; in data set [2] it was 1.3; in data set [3], 34.7; in data set [4] it was 0.05; in data set [5], 1; in data set [6], 7.6. For the same compound, the Ratio in data set [13] was found to be 0.15; in [16], 0.57; in data set [19] it was 7.72; in data set [21] it was 1.42. For the same compound, the TIME in [7] worked out at 12.4 ms. In addition, the Activity result in [8] was “Dose-dependent effect”. Moreover, the Time in [10] is recorded as 1 min; in [12], 1 min; in data set [15], below 30 s; in [17] it was 3 min; in data set [24], below 30 s; in [25] it was 7 min. For the same compound, the EC50 in data set [11] is 1.73 µM; in data set [23], 0.55 µM. The compound also gave a logP in data set [18] of 3.71. The same compound came in with an IC50 in data set [22] of 0.081 µM.
